Active and inactive are the calls of the source. The calls are words filed in the database; no cut-off is given here.
Molecular target: T1, Sodium/glucose cotransporter 2 (Homo sapiens, UniProt P31639)
T1 sequence (P31639 whole entry): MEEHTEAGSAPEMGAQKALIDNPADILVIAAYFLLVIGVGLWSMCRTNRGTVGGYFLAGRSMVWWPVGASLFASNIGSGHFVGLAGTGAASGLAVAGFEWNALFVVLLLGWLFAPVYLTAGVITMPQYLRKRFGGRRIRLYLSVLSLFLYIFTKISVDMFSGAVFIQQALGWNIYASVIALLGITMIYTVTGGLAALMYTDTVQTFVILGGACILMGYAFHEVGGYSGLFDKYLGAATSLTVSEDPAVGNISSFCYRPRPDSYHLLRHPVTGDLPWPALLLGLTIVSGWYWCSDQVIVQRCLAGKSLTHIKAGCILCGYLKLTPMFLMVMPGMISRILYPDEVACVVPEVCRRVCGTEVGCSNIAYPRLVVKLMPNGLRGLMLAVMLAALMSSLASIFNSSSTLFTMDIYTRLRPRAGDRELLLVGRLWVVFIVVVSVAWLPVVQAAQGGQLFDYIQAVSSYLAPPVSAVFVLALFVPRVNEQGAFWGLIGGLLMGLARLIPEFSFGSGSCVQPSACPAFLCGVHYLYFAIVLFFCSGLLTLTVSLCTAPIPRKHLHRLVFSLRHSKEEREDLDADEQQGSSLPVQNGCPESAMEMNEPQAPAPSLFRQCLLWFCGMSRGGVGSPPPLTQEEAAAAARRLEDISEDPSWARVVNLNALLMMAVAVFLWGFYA
Assay: Inhibition of human SGLT2 expressed in CHO cells assessed as [14C]AMG uptake after 45 mins
Format: cell-based
Outline: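 Cells incubated 45 min in reaction buffer with compound plus 1 mM AMG containing [14C]AMG; uptake read as radioactivity in cell lysates. IC50 from four-parameter logistic curve fit; means of multiple independent experiments, with phlorizin and reference standard included in every run.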

| Compound | IC50 [nM] |
| --- | --- |
| COc1ccc(Cc2ccccc2O[C@@H]2O[C@H](CO)[C@@H](O)[C@H](O)[C@H]2O)cc1 [SERGLIFLOZIN A] | 4.8 |
| COc1ccc(Cc2ccccc2O[C@@H]2C[C@H](CO)[C@@H](O)[C@H](O)[C@H]2O)cc1 | 42 |
| CSc1ccc(Cc2ccccc2O[C@@H]2C[C@H](CO)[C@@H](O)[C@H](O)[C@H]2O)cc1 | 19 |
| OC[C@H]1C[C@@H](Oc2ccccc2Cc2ccc(Cl)cc2)[C@H](O)[C@@H](O)[C@@H]1O | 150 |
| OC[C@H]1C[C@@H](Oc2ccccc2Cc2ccc(F)cc2)[C@H](O)[C@@H](O)[C@@H]1O | 630 |
| OC[C@H]1C[C@@H](Oc2ccccc2Cc2ccc(C3CC3)cc2)[C@H](O)[C@@H](O)[C@@H]1O | 11 |
| CCOC(=O)OC[C@H]1O[C@@H](Oc2ccccc2Cc2ccc(OC)cc2)[C@H](O)[C@@H](O)[C@@H]1O [SERGLIFLOZIN ETABONATE] | 260 |
| C=Cc1ccc(Cc2ccccc2O[C@@H]2C[C@H](CO)[C@@H](O)[C@H](O)[C@H]2O)cc1 | 29 |
| CCc1ccc(Cc2ccccc2O[C@@H]2C[C@H](CO)[C@@H](O)[C@H](O)[C@H]2O)cc1 | 28 |
| OC[C@H]1C[C@@H](Oc2ccccc2Cc2ccc(C(F)(F)F)cc2)[C@H](O)[C@@H](O)[C@@H]1O | 120 |
| CCOc1ccc(Cc2ccccc2O[C@@H]2C[C@H](CO)[C@@H](O)[C@H](O)[C@H]2O)cc1 | 110 |
| OC[C@H]1C[C@@H](Oc2ccccc2Cc2ccc(O)cc2)[C@H](O)[C@@H](O)[C@@H]1O | 290 |
| CCCc1ccc(Cc2ccccc2O[C@@H]2C[C@H](CO)[C@@H](O)[C@H](O)[C@H]2O)cc1 | 120 |
| OC[C@H]1C[C@@H](Oc2ccccc2Cc2ccccc2)[C@H](O)[C@@H](O)[C@@H]1O | 690 |
| CC(C)c1ccc(Cc2ccccc2O[C@@H]2C[C@H](CO)[C@@H](O)[C@H](O)[C@H]2O)cc1 | 150 |
| Cc1ccc(Cc2ccccc2O[C@@H]2C[C@H](CO)[C@@H](O)[C@H](O)[C@H]2O)cc1 | 59 |

Tested on: Mus musculus
Assay: Antidiabetic activity in db/db mouse assessed as reduction of blood glucose level at 100 mg/kg, po after 8 hrs by hexokinase method
Format: functional, organism-based
Parameters: dose 100 mg/kg
Outline: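 Male db/db mice on regular chow; single oral gavage dose of 100 mg/kg as homogeneous suspension in 0.5% carboxymethylcellulose sodium. Blood sampled before dosing and at 1, 2, 4, 6, 8, 10 and 24 h; glucose measured by hexokinase method.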

| Compound | Activity |
| --- | --- |
| COc1ccc(Cc2ccccc2O[C@@H]2C[C@H](CO)[C@@H](O)[C@H](O)[C@H]2O)cc1 | Active |
| CCOC(=O)OC[C@H]1O[C@@H](Oc2ccccc2Cc2ccc(OC)cc2)[C@H](O)[C@@H](O)[C@@H]1O [SERGLIFLOZIN ETABONATE] | Active |

From ChEMBL document CHEMBL1817561, “5a-Carba-β-D-glucopyranose derivatives as novel sodium-dependent glucose cotransporter 2 (SGLT2) inhibitors for the treatment of type 2 diabetes” (Bioorg Med Chem, 2011)
